Measurements reported in ChEMBL document CHEMBL2177098, “Synthesis and evaluation of novel ¹⁸F labeled 2-pyridinylbenzoxazole and 2-pyridinylbenzothiazole derivatives as ligands for positron emission tomography (PET) imaging of β-amyloid plaques” (J Med Chem, 2012).

What was measured:
Bone [1] = test: Drug uptake in ICR mouse bone at 370 kBq/100 ul, iv at 60 mins by gamma-counting analysis; type: ADME, organism-based, Bone element; details: in vivo, 1 h
Outline: (§1)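 Male ICR mice (5 weeks, about 20 g) got 18F tracer in saline (370 KBq per 100 μL) via tail vein; n = 5 per time point, killed at 2, 10, 30, 60 min. Organs weighed and γ-counted; percent dose per gram wet tissue from comparison with diluted injectate aliquots.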

Lung [2] = test: Drug uptake in ICR mouse lung at 370 kBq/100 ul, iv at 2 mins by gamma-counting analysis; type: ADME, organism-based; details: in vivo; outline: as §1
Brain [3] = test: Drug uptake in ICR mouse brain at 370 kBq/100 ul, iv at 10 mins by gamma-counting analysis; type: ADME, organism-based; details: in vivo; outline: as §1
Bone [4] = test: Drug uptake in ICR mouse bone at 370 kBq/100 ul, iv at 2 mins by gamma-counting analysis; type: ADME, organism-based, Bone element; details: in vivo; outline: as §1
Lung [5] = test: Drug uptake in ICR mouse lung at 370 kBq/100 ul, iv at 30 mins by gamma-counting analysis; type: ADME, organism-based; details: in vivo, 0.5 h; outline: as §1
Intestine [6] = test: Drug uptake in ICR mouse intestine assessed per organ at 370 kBq/100 ul, iv at 30 mins by gamma-counting analysis; type: ADME, organism-based; details: in vivo, 0.5 h
Outline: (§2)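 Male ICR mice (5 weeks, about 20 g) got 18F tracer in saline (370 KBq per 100 μL) via tail vein; n = 5 per time point, killed at 2, 10, 30, 60 min. Organs removed and γ-counted against diluted injectate; expressed as % injected dose per organ.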

Spleen [7] = test: Drug uptake in ICR mouse spleen at 370 kBq/100 ul, iv at 2 mins by gamma-counting analysis; type: ADME, organism-based; details: in vivo; outline: as §1
Blood [8] = test: Drug uptake in ICR mouse blood at 370 kBq/100 ul, iv at 2 mins by gamma-counting analysis; type: ADME, organism-based; details: in vivo; outline: as §1
Lung [9] = test: Drug uptake in ICR mouse lung at 370 kBq/100 ul, iv at 60 mins by gamma-counting analysis; type: ADME, organism-based; details: in vivo, 1 h; outline: as §1
Stomach [10] = test: Drug uptake in ICR mouse stomach assessed per organ at 370 kBq/100 ul, iv at 2 mins by gamma-counting analysis; type: ADME, organism-based; details: in vivo; outline: as §2
Stomach [11] = test: Drug uptake in ICR mouse stomach assessed per organ at 370 kBq/100 ul, iv at 60 mins by gamma-counting analysis; type: ADME, organism-based; details: in vivo, 1 h
Outline: (§3)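 Normal male ICR mice (5 weeks, about 20 g) received the ¹⁸F tracer in saline (370 KBq per 100 μL) by tail-vein injection. Groups of n = 5 were killed at 2, 10, 30 and 60 min. Organs were removed, weighed and γ-counted against diluted aliquots of the injectate, giving % dose per gram. Stomach and intestine were expressed per organ. The brain ratio is 2 min/60 min uptake. Values are mean ± SD.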

Heart [12] = test: Drug uptake in ICR mouse heart at 370 kBq/100 ul, iv at 10 mins by gamma-counting analysis; type: ADME, organism-based; details: in vivo; outline: as §1
Liver [13] = test: Drug uptake in ICR mouse liver at 370 kBq/100 ul, iv at 60 mins by gamma-counting analysis; type: ADME, organism-based; details: in vivo, 1 h; outline: as §1
Lung [14] = test: Drug uptake in ICR mouse lung at 370 kBq/100 ul, iv at 10 mins by gamma-counting analysis; type: ADME, organism-based; details: in vivo; outline: as §1
[15] = Displacement of [125I]-IMPY from amyloid beta (1 to 42) fibrils after 2 hrs by gamma-counting analysis
Outline: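 Competition binding with aggregated Aβ1-42 fibrils and [125I]IMPY (60000−100000 cpm/100 μL) in 0.05% BSA (1 mL total); inhibitors 10⁻⁴−10^−8.5 M in ethanol. Incubated 37 °C for 2 h, then GF/B vacuum filtration with PBS (0.02 M, pH 7.4) washes and γ counting. Three repeats; IC50 converted to Ki by Cheng−Prusoff.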

Brain [16] = test: Drug uptake in wild type C57BL6 mouse brain at 370 KBq/100 ul after 1 hr by autoradiographic analysis; type: ADME, tissue-based; details: in vitro
Outline: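 Paraffin brain sections from 12-month-old male control C57BL6 mice were deparaffinized through xylene and graded ethanol, then held in PBS (0.2 M, pH 7.4) for 30 min. They were incubated with the ¹⁸F tracer (370 KBq per 100 μL) for 1 h at room temperature. Sections were washed in 40% EtOH, rinsed with water for 1 min, dried, and exposed to a phosphor plate for 2 h. The same sections were then stained with thioflavin S.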

Intestine [17] = test: Drug uptake in ICR mouse intestine assessed per organ at 370 kBq/100 ul, iv at 10 mins by gamma-counting analysis; type: ADME, organism-based; details: in vivo; outline: as §2
Blood [18] = test: Drug uptake in ICR mouse blood at 370 kBq/100 ul, iv at 10 mins by gamma-counting analysis; type: ADME, organism-based; details: in vivo; outline: as §1
Brain [19] = test: Drug uptake in ICR mouse brain at 370 kBq/100 ul, iv at 60 mins by gamma-counting analysis; type: ADME, organism-based; details: in vivo, 1 h; outline: as §1
Liver [20] = test: Drug uptake in ICR mouse liver at 370 kBq/100 ul, iv at 10 mins by gamma-counting analysis; type: ADME, organism-based; details: in vivo; outline: as §1
Kidney [21] = test: Drug uptake in ICR mouse kidney at 370 kBq/100 ul, iv at 60 mins by gamma-counting analysis; type: ADME, organism-based; details: in vivo, 1 h; outline: as §1
Heart [22] = test: Drug uptake in ICR mouse heart at 370 kBq/100 ul, iv at 2 mins by gamma-counting analysis; type: ADME, organism-based; details: in vivo; outline: as §1
[23] = n-Octanol-PBS buffer partition coefficient, log D of the compound at 1.5 MBq after 3 mins at pH 7.4; type: physicochemical
Outline: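 The tracer was partitioned between n-octanol and PBS by vortexing for 3 min at room temperature, then centrifuged for 5 min at 3000 rpm. Samples of the octanol (50 μL) and aqueous (500 μL) layers were counted. log D is the log of the octanol/PBS counts-per-gram ratio. The octanol layer was repartitioned until values were consistent. Measured in triplicate and repeated three times.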

Intestine [24] = test: Drug uptake in ICR mouse intestine assessed per organ at 370 kBq/100 ul, iv at 60 mins by gamma-counting analysis; type: ADME, organism-based; details: in vivo, 1 h; outline: as §2
Brain [25] = test: Drug uptake in ICR mouse brain at 370 kBq/100 ul, iv at 2 mins by gamma-counting analysis; type: ADME, organism-based; details: in vivo; outline: as §1
Bone [26] = test: Drug uptake in ICR mouse bone at 370 kBq/100 ul, iv at 10 mins by gamma-counting analysis; type: ADME, organism-based, Bone element; details: in vivo; outline: as §1
Blood [27] = test: Drug uptake in ICR mouse blood at 370 kBq/100 ul, iv at 60 mins by gamma-counting analysis; type: ADME, organism-based; details: in vivo, 1 h; outline: as §1
Spleen [28] = test: Drug uptake in ICR mouse spleen at 370 kBq/100 ul, iv at 60 mins by gamma-counting analysis; type: ADME, organism-based; details: in vivo, 1 h; outline: as §1
Bone [29] = test: Drug uptake in ICR mouse bone at 370 kBq/100 ul, iv at 30 mins by gamma-counting analysis; type: ADME, organism-based, Bone element; details: in vivo, 0.5 h; outline: as §1
Blood [30] = test: Drug uptake in ICR mouse blood at 370 kBq/100 ul, iv at 30 mins by gamma-counting analysis; type: ADME, organism-based; details: in vivo, 0.5 h; outline: as §1
Spleen [31] = test: Drug uptake in ICR mouse spleen at 370 kBq/100 ul, iv at 10 mins by gamma-counting analysis; type: ADME, organism-based; details: in vivo; outline: as §1
Stomach [32] = test: Drug uptake in ICR mouse stomach assessed per organ at 370 kBq/100 ul, iv at 10 mins by gamma-counting analysis; type: ADME, organism-based; details: in vivo; outline: as §2
Spleen [33] = test: Drug uptake in ICR mouse spleen at 370 kBq/100 ul, iv at 30 mins by gamma-counting analysis; type: ADME, organism-based; details: in vivo, 0.5 h; outline: as §1
Liver [34] = test: Drug uptake in ICR mouse liver at 370 kBq/100 ul, iv at 2 mins by gamma-counting analysis; type: ADME, organism-based; details: in vivo; outline: as §1
Heart [35] = test: Drug uptake in ICR mouse heart at 370 kBq/100 ul, iv at 60 mins by gamma-counting analysis; type: ADME, organism-based; details: in vivo, 1 h; outline: as §1
Stomach [36] = test: Drug uptake in ICR mouse stomach assessed per organ at 370 kBq/100 ul, iv at 30 mins by gamma-counting analysis; type: ADME, organism-based; details: in vivo, 0.5 h; outline: as §2
Kidney [37] = test: Drug uptake in ICR mouse kidney at 370 kBq/100 ul, iv at 10 mins by gamma-counting analysis; type: ADME, organism-based; details: in vivo; outline: as §1
Intestine [38] = test: Drug uptake in ICR mouse intestine assessed per organ at 370 kBq/100 ul, iv at 2 mins by gamma-counting analysis; type: ADME, organism-based; details: in vivo; outline: as §2
Brain [39] = test: Drug uptake in ICR mouse brain at 370 kBq/100 ul, iv at 30 mins by gamma-counting analysis; type: ADME, organism-based; details: in vivo, 0.5 h; outline: as §1
Heart [40] = test: Drug uptake in ICR mouse heart at 370 kBq/100 ul, iv at 30 mins by gamma-counting analysis; type: ADME, organism-based; details: in vivo, 0.5 h; outline: as §1
Kidney [41] = test: Drug uptake in ICR mouse kidney at 370 kBq/100 ul, iv at 2 mins by gamma-counting analysis; type: ADME, organism-based; details: in vivo; outline: as §1
Kidney [42] = test: Drug uptake in ICR mouse kidney at 370 kBq/100 ul, iv at 30 mins by gamma-counting analysis; type: ADME, organism-based; details: in vivo, 0.5 h; outline: as §1
Brain [43] = test: Ratio of drug uptake in brain at 2 mins to drug uptake in brain at 60 mins in ICR mouse at 370 KBq/100 ul, iv; type: ADME, organism-based; details: in vivo; outline: as §3
Liver [44] = test: Drug uptake in ICR mouse liver at 370 kBq/100 ul, iv at 30 mins by gamma-counting analysis; type: ADME, organism-based; details: in vivo, 0.5 h; outline: as §1

Work on CN(C)c1ccc(-c2nc3ccc(OCCOCCOCC[18F])cc3s2)cn1 yielded a Drug uptake (Bone [1]) of 1.58 % ID/g, a Drug uptake (Lung [2]) of 6.69 % ID/g and a Drug uptake (Brain [3]) of 2.64 % ID/g. For the same compound, the Drug uptake (Bone [4]) was 1.86 % ID/g, the Drug uptake (Lung [5]) was 3.28 % ID/g and the Drug uptake (Intestine [6]) was 19.57 %ID. The Drug uptake (Spleen [7]) was 3.14 % ID/g, the Drug uptake (Blood [8]) was 9.79 % ID/g and the Drug uptake (Lung [9]) was 2.33 % ID/g. The Drug uptake (Stomach [10]) was 2.55 %ID, the Drug uptake (Stomach [11]) was 11.34 %ID and the Drug uptake (Heart [12]) was 3.3 % ID/g. The Drug uptake (Liver [13]) was 4.75 % ID/g, the Drug uptake (Lung [14]) was 4.59 % ID/g and the Ki [15] was 5.8 nM. The Drug uptake (Brain [16]) was “Not Active”, the Drug uptake (Intestine [17]) was 10.4 %ID and the Drug uptake (Blood [18]) was 5.44 % ID/g. The Drug uptake (Brain [19]) was 1.84 % ID/g, the Drug uptake (Liver [20]) was 11.6 % ID/g and the Drug uptake (Kidney [21]) was 3.01 % ID/g. For the same compound, the Drug uptake (Heart [22]) was 4.5 % ID/g, the logD at 0.05 h [23] was 3.08 and the Drug uptake (Intestine [24]) was 26.66 %ID. For the same compound, the Drug uptake (Brain [25]) was 3.26 % ID/g, the Drug uptake (Bone [26]) was 0.95 % ID/g and the Drug uptake (Blood [27]) was 3.79 % ID/g. For the same compound, the Drug uptake (Spleen [28]) was 1.47 % ID/g, the Drug uptake (Bone [29]) was 1.64 % ID/g and the Drug uptake (Blood [30]) was 4.96 % ID/g. The Drug uptake (Spleen [31]) was 2.97 % ID/g, the Drug uptake (Stomach [32]) was 8.98 %ID and the Drug uptake (Spleen [33]) was 2.59 % ID/g. It also gave a Drug uptake (Liver [34]) of 12.9 % ID/g, a Drug uptake (Heart [35]) of 2.02 % ID/g and a Drug uptake (Stomach [36]) of 14.13 %ID. It also gave a Drug uptake (Kidney [37]) of 5.45 % ID/g, a Drug uptake (Intestine [38]) of 4.68 %ID and a Drug uptake (Brain [39]) of 1.98 % ID/g. For the same compound, the Drug uptake (Heart [40]) was 2.62 % ID/g, the Drug uptake (Kidney [41]) was 6.82 % ID/g and the Drug uptake (Kidney [42]) was 3.88 % ID/g. The Ratio (Brain [43]) was 1.77 and the Drug uptake (Liver [44]) was 6.79 % ID/g.
